In ChEMBL document CHEMBL1125032, “Structure-activity relationship of antiestrogens. Effect of the side chain and its position on the activity of 2,3-diaryl-2H-1-benzopyrans” (J Med Chem, 1990) one finds Mean weight, relative binding affinity (RBA) and inhibition data, which are given here for twelve molecules.

Where only a bound is given, the exact number is not on record here.

Assay [1] addresses T1, Estrogen receptor (Rattus norvegicus) (UniProt P06211+Q62986). Nature of the assay: Antiestrogenic activity in presence of unlabeled estradiol as mean uterine weight in rats after 0.3 ug dose. It is filed as functional. In short, it runs like this:
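Immature female Charles Foster rats (21–23 days old, 25–40 g) were given 10 µg/rat of compound subcutaneously in 0.1 mL propylene glycol–0.9% saline (1:1, v/v) on three consecutive days. They were co-injected with 0.3 µg E2 at a different site. Controls got E2 plus vehicle. Uteri were weighed 24 h after the last injection. Values are mean ± SD, 6–9 animals.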

For assay [2], the target named is T1, Estrogen receptor (Rattus norvegicus). Kind of assay: Estrogenic activity as mean uterine weight in rats on 10 ug dose. It is filed as functional. In short, it runs like this: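 Immature female Charles Foster rats (21–23 days old, 25–40 g) received 10 µg/rat subcutaneously, suspended in 0.1 mL propylene glycol–0.9% saline (1:1, v/v), daily for three days. Controls received vehicle alone. Uterine wet weight was taken at autopsy 24 h after the final dose and given as mean ± SD in mg from 6–9 animals.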

In assay [3] the target is Anti-estrogen binding site (AEBS) (Homo sapiens) (UniProt Q15125+Q9UBM7). Nature of the assay: Relative binding affinity against Antiestrogen binding site(AEBS). It is filed as functional. As to conditions: Rattus norvegicus. In short, it runs like this: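 Rat liver microsomal fraction was first incubated 2 h at 4 °C with 2 µM diethylstilbestrol to saturate ER sites. It was then incubated 18 h at 4 °C with competitor (1×10⁻⁹ to 3×10⁻⁶ M) and ³H-tamoxifen (1×10⁻⁹ M) in 35% DMF–TEA buffer. Charcoal-dextran was added for 15 min at 4 °C, the tubes were centrifuged at 1000g, and the supernatant was counted.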

Assay [4] has as its target T1, Estrogen receptor (Rattus norvegicus). Kind of assay: Relative binding affinity against estrogen receptor(ER). It is filed as protein assay. Summed up: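 Uterine cytosol came from immature rats primed with 0.1 µg E2 24 h before sacrifice. It was incubated 18–20 h at 4 °C, in triplicate, with competitor (10⁻⁴–10⁻⁹ M) and ³H-E2 (5×10⁻⁹ M) in TEA buffer, pH 7.4, containing 7% DMF. Free ligand was removed with charcoal-dextran (20 min), and bound radioactivity was measured by scintillation counting.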

In assay [5] the target is Estrogen receptor beta (Rattus norvegicus) (UniProt Q62986). Nature of the assay: Mean percent inhibition of Estrogen receptor beta in rat. The arrangement: concentration or dose not given beside the values. As to conditions: concentration not given here. Summed up: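 Immature female rats were dosed subcutaneously with 10 µg/rat for three days together with 0.3 µg E2 at a separate site. Uterine weight was read 24 h after the last dose. Inhibition of E2-stimulated uterine growth was calculated from the mean uterine weights of the vehicle-alone, E2-alone and compound-plus-E2 groups.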

Broadly, the inhibition is how much of the control response was suppressed.

Sequence of Estrogen receptor beta (Rattus norvegicus) (Q62986 whole entry): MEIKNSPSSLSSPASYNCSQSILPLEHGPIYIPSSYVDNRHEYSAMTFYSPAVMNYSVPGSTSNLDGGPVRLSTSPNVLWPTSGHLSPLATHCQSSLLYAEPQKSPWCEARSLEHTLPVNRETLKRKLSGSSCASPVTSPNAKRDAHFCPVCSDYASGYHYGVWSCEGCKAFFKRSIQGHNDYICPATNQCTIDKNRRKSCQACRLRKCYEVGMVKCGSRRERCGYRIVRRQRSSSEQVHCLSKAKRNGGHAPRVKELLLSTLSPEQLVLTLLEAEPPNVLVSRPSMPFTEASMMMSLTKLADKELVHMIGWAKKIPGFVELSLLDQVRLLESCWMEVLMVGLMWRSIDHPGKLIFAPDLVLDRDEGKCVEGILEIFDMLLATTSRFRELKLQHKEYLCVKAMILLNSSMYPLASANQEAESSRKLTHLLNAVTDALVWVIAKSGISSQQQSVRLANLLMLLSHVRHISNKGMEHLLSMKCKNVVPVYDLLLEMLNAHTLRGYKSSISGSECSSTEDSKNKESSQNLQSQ

Take `OCC(O)COc1ccc(C2Oc3ccccc3C=C2c2ccccc2)cc1` (configuration not stated): the Mean weight in assay [1] was 38.8 mg; in assay [2], 20.7 mg.

On to `C1=C(c2ccccc2)C(c2ccc(OCCN3CCCC3)cc2)Oc2ccccc21` (configuration not stated), for which the relative binding affinity (RBA) was determined as 134 in assay [3] and 0.5 in assay [4]. Also, the inhibition in assay [5] turned out to be 56%. Also, the Mean weight in assay [1] was found to be 26.6 mg.

`Oc1ccc(C2Oc3ccccc3C=C2c2ccccc2)cc1` (configuration not stated) had a relative binding affinity (RBA) in assay [4] of 0.05. This molecule had an inhibition in assay [5] of 0%. The figures for the Mean weight in assay [1] and in assay [2] were 45.5 mg and 12.6 mg, respectively.

Take `CC1=C(c2ccccc2)C(c2ccc(OCCN3CCCC3)cc2)Oc2ccccc21` (configuration not stated): the relative binding affinity (RBA) in assay [3] was determined as 150; in assay [4], 9.9. The molecule further returned an inhibition in assay [5] of 56%. In addition, the results for the Mean weight in assay [1] and in assay [2] were 27 mg and 27.2 mg, respectively.

In the case of `C1=C(c2ccccc2)C(c2ccc(OCCN3CCCCC3)cc2)Oc2ccccc21` (configuration not stated), the relative binding affinity (RBA) in assay [3] was determined as 225; in assay [4] it was 0.3. Besides, in assay [5], the inhibition amounted to 75%.

In assay [5], `CCCCNCC(O)COc1ccc(C2Oc3ccccc3C=C2c2ccccc2)cc1` (configuration not stated) showed an inhibition of 0%. For the same molecule, the Mean weight in assay [1] amounted to 45.9 mg; in assay [2] it was 8.7 mg.

`COc1ccc2c(c1)OC(c1ccc(OCCN3CCCC3)cc1)C(c1ccccc1)=C2` (configuration not stated): the relative binding affinity (RBA) in assay [3] amounted to 66; in assay [4] it was 0.4. In assay [5], this molecule displayed an inhibition of 48%.

For `C1=C(c2ccccc2)C(c2ccc(OCCN3CCCCCC3)cc2)Oc2ccccc21` (configuration not stated), the relative binding affinity (RBA) in assay [3] worked out at 153; in assay [4], 0.24. In assay [5], this molecule had an inhibition of 61%. The Mean weight in assay [1] stood at 23.1 mg; in assay [2] it was 19.3 mg.

For `CCC1=C(c2ccccc2)C(c2ccc(OCCN3CCCC3)cc2)Oc2cc(OC)ccc21` (configuration not stated), the relative binding affinity (RBA) in assay [3] is 51; in assay [4] it was 2.1. Further, the inhibition in assay [5] was 0%. Further, the Mean weight stood at 40.6 mg in assay [1] and 34.5 mg in assay [2].

Regarding `CN(C)CCOc1ccc(C2Oc3ccccc3C=C2c2ccccc2)cc1` (configuration not stated), the figures for the relative binding affinity (RBA) in assay [3] and in assay [4] were 98 and 0.11, respectively. This molecule came in with an inhibition in assay [5] of 30%. Also, the Mean weight came out at 36.5 mg in assay [1] and 33.9 mg in assay [2].

For the molecule `C1=C(c2ccccc2)C(c2cccc(OCCN3CCCCC3)c2)Oc2ccccc21` (configuration not stated), in assay [4], the relative binding affinity (RBA) was below 0.001. Moreover, in assay [5], the inhibition was found to be 0%. Also, the Mean weight in assay [1] was 42.2 mg; in assay [2] it was 17.4 mg.

In assay [4], `C1=C(c2ccccc2)C(c2ccccc2OCCN2CCCCC2)Oc2ccccc21` (configuration not stated) yielded a relative binding affinity (RBA) below 0.001. The molecule also yielded an inhibition in assay [5] of 0%. In addition, the Mean weight in assay [1] was found to be 43.1 mg; in assay [2], 11.1 mg.
